# Sampled rows, rich in hits. Any-hit rate of the full collection: about 2.3%.
# TRPC6 act: activators of mouse TRPC6 channel; hit rate 0.13% among 310,000; B-score at 10 µM; AID 2550; Q61143; HEK293-TRPC6 membrane potential dye fluorescence; hits give high values;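 active = B-score of the integrated fluorescence ratio above library mean plus 3 SD, and starting fluorescence ratio within library mean plus 5 SD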;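 also: higher score means more depolarization so channel activation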
# Target sequence (Q61143 whole entry, looked up): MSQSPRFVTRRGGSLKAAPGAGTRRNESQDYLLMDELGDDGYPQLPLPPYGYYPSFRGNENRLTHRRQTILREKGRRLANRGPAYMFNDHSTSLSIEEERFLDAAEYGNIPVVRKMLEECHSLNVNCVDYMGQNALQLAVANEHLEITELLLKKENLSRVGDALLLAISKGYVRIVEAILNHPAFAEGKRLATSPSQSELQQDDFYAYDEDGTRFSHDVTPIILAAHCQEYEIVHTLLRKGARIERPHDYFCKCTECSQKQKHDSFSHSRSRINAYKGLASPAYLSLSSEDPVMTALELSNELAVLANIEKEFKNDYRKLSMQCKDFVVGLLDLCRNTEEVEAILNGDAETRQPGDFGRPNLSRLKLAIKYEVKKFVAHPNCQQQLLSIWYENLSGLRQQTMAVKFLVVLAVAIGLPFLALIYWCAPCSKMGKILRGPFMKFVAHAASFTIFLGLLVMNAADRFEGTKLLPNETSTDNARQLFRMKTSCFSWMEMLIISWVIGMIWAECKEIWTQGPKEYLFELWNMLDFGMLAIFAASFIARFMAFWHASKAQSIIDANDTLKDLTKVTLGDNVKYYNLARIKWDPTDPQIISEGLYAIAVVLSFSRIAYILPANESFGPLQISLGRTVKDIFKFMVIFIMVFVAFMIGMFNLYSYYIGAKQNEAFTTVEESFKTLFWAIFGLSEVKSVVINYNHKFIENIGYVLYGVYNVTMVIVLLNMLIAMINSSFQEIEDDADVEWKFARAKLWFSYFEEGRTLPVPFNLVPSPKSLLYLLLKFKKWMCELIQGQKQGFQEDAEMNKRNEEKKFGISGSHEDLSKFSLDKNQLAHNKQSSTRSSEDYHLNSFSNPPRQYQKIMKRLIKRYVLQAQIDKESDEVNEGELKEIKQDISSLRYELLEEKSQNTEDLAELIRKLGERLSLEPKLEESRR
# TRPC6 inhibitor: mouse TRPC6 channel inhibition; AID 2553; hit rate 1.1% among 310,000; B-score at 10 µM; Q61143; HEK293-TRPC6, membrane potential dye, ACh-evoked depolarization; hits give low values;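 active = B-score under library mean minus 3 SD, initial fluorescence not abnormally high, positive integrated signal ratio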;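 also: B-score derived from integrated fluorescence ratio over the kinetic read; more negative B-score means stronger inhibition of depolarization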
# TRPC4 agonist: TRPC4 (mouse) channel activation; B-score at 10 µM; HEK293 TRPC4beta/mu-opioid, Fluo4 calcium fluorescence; hits give high values; hit rate 0.49% among 310,000; Q9QUQ5;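 active = B-score above 5 SD of library B-scores, and initial fluorescence ratio not above library mean plus 5 SD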;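 also: positive B-score marks a calcium rise read as TRPC4 activation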
#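 Assay system: HEK293 cells stably co-expressing mouse TRPC4beta and mu-opioid receptor / Timing: Fluo4 dye loading 45 min at room temperature, 110 s recording / Signal: Fluo4 calcium-sensitive dye fluorescence, kinetic, 1 Hz baseline / Read-out: integrated baseline-normalised fluorescence ratio, converted to per-well B score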
# TRPC4 potent: allosteric potentiators of mouse TRPC4 channel; Q9QUQ5; HEK293 TRPC4beta/mu-opioid, DAMGO EC20, Fluo-4 Ca2+ flux; hits give high values; B-score at 10 µM; hit rate 0.42% among 310,000;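 active = B-score of calcium response area above 5 SD of library B-scores, with initial fluorescence ratio within 5 SD of library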;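 also: B-score of integrated fluorescence ratio over time as area under calcium response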
# TRPC4 block: blocks the mouse TRPC4 cation channel. Q9QUQ5. HEK293 TRPC4beta/mu-opioid, DAMGO-evoked Fluo4 calcium flux; hits give low values. B-score at 10 µM. hit rate 0.39% among 300,000. AID 2247;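 active = B-score over 3 SD under the library average, no early fluorescence shift, positive overall ratio signal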
#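 Assay system: HEK293 cells with stable TRPC4beta plus mu-opioid receptor expression. Dosing: single dose. Measured by: Fluo4 Ca2+ flux fluorescence. Also added: DAMGO in two steps, submaximal then maximal. Read-out: B score from integrated Fluo4 fluorescence ratio.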
# An asterisk follows results filed as active; i = inactive.
SMILES,TRPC6 act,TRPC6 inhibitor,TRPC4 agonist,TRPC4 potent,TRPC4 block
O=C(Nc1cccc(F)c1)N1CCN(C(=O)c2ccco2)CC1,i,i,i,i,i
CC1CCCCN1CC(O)COCc1ccccc1 (stereo not given),i,i,i,i,i
CCOC(=O)C1CCN(c2nc3ccccc3nc2C(C#N)C(=O)OCCOC)CC1 (stereo not given),i,i,i,i,-7*
Clc1cccc(C[n+]2cc(-c3ccccc3)n3c2CCC3)c1,i,i,i,i,-6*
Cc1nc(N2CCN(c3ccccn3)CC2)c2c(C)c(C(=O)N3CCN(c4ccccc4F)CC3)sc2n1,i,i,i,i,-9*
COc1cc(OC)c(CN2CCC(Cc3ccccc3)CC2)cc1Br,i,i,108*,i,i
O=C(CC1C(=O)NCCN1Cc1c(F)cccc1Cl)NCCc1ccccn1 (stereo not given),i,i,i,i,i
O=C(Nc1nnc(-c2ccc3c(c2)CCCC3)o1)c1ccccc1Cl,i,i,i,i,i
Cc1cc(NC(=O)CSCC(=O)N(C)Cc2cccc(Cl)c2)no1,i,i,i,i,i
CCn1cc(CN2CCN(Cc3ccccc3)C(CCO)C2)c2ccccc21 (stereo not given),i,i,58*,i,i
COc1ccc(OCC(=O)Nc2c(C(=O)N3CCC(N4CCCCC4)CC3)oc3ccccc23)cc1,i,i,i,i,i
O=C(Cc1cccs1)Nc1nc(-c2ccc(F)cc2F)cs1,i,i,i,85*,i
O=C(O)C1C2CCC(O2)C1C(=O)Nc1ccccc1Br (stereo not given),i,i,i,i,i
CN1CCN(Cc2nc3c(c(=O)[nH]c(=O)n3C)n2Cc2c(F)cccc2Cl)CC1,i,i,80*,20*,i
CNC(=O)NNC(=O)c1nc(-c2ccccc2)c(C)o1,i,i,i,i,i
CC(=O)c1ccc(C(=O)N(CCN(C)C)c2nc3c(Cl)cccc3s2)cc1,i,i,i,i,i
COc1cc(/C=N/NC(=O)Nc2ccccc2)ccc1OC(C)=O,i,i,i,i,i
CC(C)NC(=S)N1CCN(C/C=C/c2ccccc2)CC1,i,i,i,i,-6*
Cc1ccccc1Nc1cc(C)c2c(O)cccc2n1,i,i,72*,i,i
CC(=O)Nc1ccc(NS(=O)(=O)c2ccccc2)cc1,i,i,i,i,i
OCCNCCO,i,i,i,i,i
Cc1cc(Nc2ccc(Cl)cc2)nc(NCc2ccccc2)n1,i,i,i,i,i
Cc1nc(Cl)nc(N(C)c2ccccc2)c1[N+](=O)[O-],i,i,i,i,-6*
CCCN(C(=O)COC(=O)C12CCC(=O)N1c1ccccc1S2)c1c(N)n(Cc2ccccc2)c(=O)[nH]c1=O (stereo not given),i,i,55*,i,-7*
COc1ccc(-c2nn(C)c3sc(C(=O)NCCN(C)C)cc23)cc1OC,i,i,i,i,i
SMILES,TRPC6 act,TRPC6 inhibitor,TRPC4 agonist,TRPC4 potent,TRPC4 block
CC(C)(C)C(=O)Nc1sc(-c2ccccc2)cc1C(=O)O,i,i,i,i,i
CCn1c(NCc2c[nH]c3ccccc23)nc2ccccc21,i,i,i,i,-8*
Cc1cccc(C)c1OCc1cc(C(=O)N(C)Cc2nc3ccccc3[nH]2)no1,i,i,i,i,i
COCCn1c(CN2CCN(C(c3ccccc3)c3ccccc3)CC2)nc2c1c(=O)n(C)c(=O)n2C,i,i,i,i,i
COc1ccc(OC)c(S(=O)(=O)Nc2ccc3c(c2)N(C(C)=O)CCC3)c1,i,i,i,14*,i
CS(=O)(=O)N1CCN(c2ccccc2NC(=O)c2ccc(Cl)cc2)CC1,i,i,i,i,i
O=C(CCCn1nnnc1CN1CCOCC1)N1CCC(c2ccc(F)cc2)C1 (stereo not given),i,i,i,i,i
CCCCN(C)CCCNC(=O)c1ccc2c(c1)NC(=O)C(N1CCOCC1)S2 (stereo not given),i,i,i,12*,i
Cc1cc(N2CCOCC2)nc2ccc(NC(=O)CCC(=O)N3CCN(c4ccccc4)CC3)cc12,i,i,i,i,i
CCOC(=O)c1ccc(COc2ccc(C(C)C)cc2)o1,i,i,i,i,i
CCCN(CC(=O)Nc1ccccc1Br)CC(=O)Nc1ccc(F)c(F)c1F,i,i,i,12*,i
Cc1ccc(NC(=S)N2CCCN(Cc3ccc(F)cc3)C2)c(C)c1,i,i,60*,i,i
CCOC(=O)Cc1csc(NC(=O)NC2(C(F)(F)F)Oc3cc(Cl)c(Cl)cc3O2)n1,i,i,i,i,-7*
CCOc1ccc(C(C(=O)NCC2CCCO2)N(Cc2cccnc2)C(=O)c2snc(C(N)=O)c2N)cc1 (stereo not given),i,i,i,i,-6*
CCN1CCN(c2ccc(S(=O)(=O)N3CCCCC3)cc2NC(=O)C(C)Oc2ccc(F)cc2)CC1 (stereo not given),i,i,96*,i,i
CC1CC(C)CN(CCCNC(=O)c2cn(C)c3ccc(S(=O)(=O)N4CCCC4)cc3c2=O)C1 (stereo not given),i,i,55*,i,i
O=C(NCc1ccccc1)c1c(Cl)nc(Cl)c(Cl)c1Cl,i,i,i,i,-6*
CN(C)S(=O)(=O)c1ccc(Cl)c(NC(=O)COC(=O)/C=C/c2cnc3ccccc3n2)c1,i,i,i,i,i
CCN1CCN(C(=O)C2c3cc(OC)c(OC)cc3C(=O)N(C)C2c2ccc(SC)cc2)CC1 (stereo not given),i,i,67*,i,i
C=CCn1c(SCC(=O)OC)nc2sc3c(c2c1=O)CCN(C)C3,i,-5.7*,i,i,i
CCOC(=O)c1cc2c(=O)n3ccccc3nc2n(C(C)C)c1=NC(=O)c1ccco1,i,i,i,i,i
CCc1cc(OCCOCCN(C)C)ccc1Cl,i,i,i,15*,i
CC(C)(C)C(=O)NC(=S)NNC(=O)c1ccncc1,i,i,i,i,i
COc1ccc(OC)c(-c2cc(C3CCN(c4cc(Cl)nc(N)n4)CC3)[nH]n2)c1,i,i,i,12*,i
O=C(O)c1cn2c3c(ccc(Cl)c3c1=O)OCC2,i,i,i,i,i
Cc1ccn(C)c(=N)c1,i,i,i,i,i

# High-throughput results (PubChem)
